A short description of assay [1]: SK-BR-3 cell growth inhibitors, pilot screen, 24 h, human (AID 572;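 active means viability at or below 10% of carrier control in both of two separate runs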;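 further: compound exposure lasted between 18 and 24 h rather than exactly 24 h; 100% = carrier-treated control wells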). To be noted: SK-BR-3 viability, CellTiter-Glo luminescence, at 10 µM, stronger effect = lower value. A general note: Cellular ATP, detected with luciferase, serves as a proxy for viable cell number.
Assay [2] is described as follows: HUVEC growth inhibition – cell-based, human, primary screen (AID 575;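 active means viability at or below 30% in both replicate assays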;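 further: 100% = median of untreated cell wells with 0.1% DMSO on each plate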). To be noted: HUVEC proliferation, CellTiter-Glo luminescence, 72 h; at 10 µM; stronger effect = lower value. In short, it runs like this:
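Test system: primary human umbilical vein endothelial cells. Quantity: 1250 cells/well. Compound: single 10 µM dose, 0.1% DMSO, from 5x medium stock. Timing: 72 h treatment at 37 °C. Detection: ATP-based CellTiter-Glo luminescent read. Benchmarks: vehicle and MePR control wells. Format: 384-well plates coated with collagen.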

A short description of assay [3]: growth inhibitors of H69AR lung tumor, primary screen, human, duplicate replicates (AID 580).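 Further: 100% = mean luminescence of untreated wells and 0% = no signal.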 Conditions: H69AR lung tumor cells viability, ATP luminescence, 72 h; at 10 µM; stronger effect = lower value.
A short description of assay [4]: reversal of MRP1-mediated doxorubicin resistance, pilot screen, H69AR cells, doxorubicin co-treatment (AID 601;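 active means viability loss from added drug above about 55%, and viability with drug at most 40%, in both replicates, limit read from the data, passing the limit was not always enough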). To be noted: CellTiter-Glo, 72 h, at 10 µM; for differential viability (reversal): stronger effect = higher value.
The nature of assay [5]: 384-well plate pilot, post-Golgi transport modulator project, inhibition of yeast transport mutant growth (AID 636; in the data active means inhibition above about 31%). To be noted: absorbance 615 nm, about 18 h, stronger effect = higher value.
Assay [6] can be described thus: growth suppression of yeast trafficking mutant, preliminary HTS, modulators of trafficking downstream of Golgi apparatus project, 1536-format plate, OD 615 nm (AID 637; in the data active means inhibition above about 30%). To be noted: yeast transport mutant growth, absorbance 615 nm, 18 h; stronger effect = higher value.
[7] abbreviates: H69AR cells + 2 uM doxorubicin, measured here: viability with 2 uM doxorubicin, stronger effect = lower value.
Setting [8] is: H69AR cells, compound alone cytotoxicity.

Molecules are shown by their SMILES. Calls of active or inactive are those of the source.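 How the source made its calls, unless noted: active means viability at or under a set limit in both replicates, limit being median viability minus 3 SD (cut at about 48% in these data, passing the limit was not always enough); inconclusive means at or under the limit in just one replicate; inactive means at or above the limit in both replicates.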 Peptide text beside a SMILES is read from it. * marks the point of attachment. Boc = CC(C)(C)OC(=O)*

What is called viability is a read-out of living cells in per cent, often relative to untreated cells. By inhibition is commonly meant the change of the read-out against control, counted positive when it falls.

Take `CCCC(CCC)C(=O)NCCN1CCOCC1`: the viability is 118% (inactive) in assay [1]; 85% (inactive) in assay [2]; 96.8% (inactive) in assay [3]; 86.6% in assay [4] (setting [7]); 96.8% in assay [4] (setting [8]). The differential viability (reversal) in assay [4] (H69AR cells + 2 uM doxorubicin) was 10.2% (inactive). Further, the inhibition is -2.34% (inactive) in assay [5] and 4.92% (inactive) in assay [6].
In the case of `COC(=O)Nc1ccc(S(=O)(=O)N2CCCCCC2)cc1`, the viability in assay [1] was 99% (inactive); in assay [2], 93.7% (inactive); in assay [3], 80.3% (inactive); in assay [4] (setting [7]), 91%; in assay [4] (setting [8]) it was 80.3%. Moreover, the differential viability (reversal) in assay [4] (H69AR cells + 2 uM doxorubicin) was -10.7% (inactive). Also, the results for the inhibition in assay [5] and in assay [6] were -10.1% (inactive) and -2% (inactive), respectively.
`CC(C)(Oc1ccc(Cl)cc1)C(=O)NCc1ccncc1`: the viability in assay [1] is 111% (inactive); in assay [2] it was 105% (inactive); in assay [3], 94.2% (inactive); in assay [4] (setting [7]), 88.7%; in assay [4] (setting [8]) it was 94.2%. The differential viability (reversal) in assay [4] (H69AR cells + 2 uM doxorubicin) is 5.47% (inactive). The inhibition was -6.89% (inactive) in assay [5] and -12.2% (inactive) in assay [6].
`CCN(CC)S(=O)(=O)c1ccc(F)c(C(=O)NCCC(C)C)c1`: the viability is 82% (inactive) in assay [1]; 95% (inactive) in assay [2]; 90.9% (inactive) in assay [3]; 84.4% in assay [4] (setting [7]); 90.9% in assay [4] (setting [8]). Further, the differential viability (reversal) in assay [4] (H69AR cells + 2 uM doxorubicin) was 6.46% (inactive). In addition, the inhibition in assay [5] is -0.54% (inactive); in assay [6] it was -2.73% (inactive).
As for `O=C(CSc1nnc(COc2ccc(Cl)cc2)o1)OC1CCCCC1`, the viability in assay [1] was 106% (inactive); in assay [2], 95.5% (inactive); in assay [3] it was 102% (inactive); in assay [4] (setting [7]), 95.9%; in assay [4] (setting [8]), 102%. The differential viability (reversal) in assay [4] (H69AR cells + 2 uM doxorubicin) was 6.06% (inactive). Moreover, the values for the inhibition in assay [5] and in assay [6] were 4.66% (inactive) and -3.87% (inactive), respectively.
For `CCCN1CCN(C(=O)Cn2cccc2C(=O)c2ccccc2)CC1`, the viability in assay [1] was 84% (inactive); in assay [2] it was 99.9% (inactive); in assay [3] it was 100% (inactive); in assay [4] (setting [7]), 82.2%; in assay [4] (setting [8]), 100%. Moreover, in assay [4] (H69AR cells + 2 uM doxorubicin), the differential viability (reversal) is 17.8% (inactive). For the same molecule, the inhibition in assay [5] is -2.27% (inactive); in assay [6] it was 1.27% (inactive).
For `O=C(NC1(C(F)(F)F)C(=O)Nc2c1c(=O)[nH]c(=O)n2Cc1ccco1)C1CCCCC1` (stereo not drawn), the viability is 106% (inactive) in assay [1]; 97.6% (inactive) in assay [2]; 97.9% (inactive) in assay [3]; 80.4% in assay [4] (setting [7]); 97.9% in assay [4] (setting [8]). Also, the differential viability (reversal) in assay [4] (H69AR cells + 2 uM doxorubicin) is 17.5% (inactive). Further, the values for the inhibition in assay [5] and in assay [6] were -6.49% (inactive) and -1.82% (inactive), respectively.
Turning to `Cc1ccc(OCC2Cn3c(nc4c3c(=O)n(C)c(=O)n4C)O2)cc1` (stereo not drawn), the viability in assay [1] was 91% (inactive); in assay [2], 96% (inactive); in assay [3] it was 93% (inactive); in assay [4] (setting [7]), 96%; in assay [4] (setting [8]), 93%. Moreover, in assay [4] (H69AR cells + 2 uM doxorubicin), the differential viability (reversal) was -3% (inactive). Further, the inhibition in assay [5] is -8.36% (inactive); in assay [6] it was 2.91% (inactive).
On to `COc1cc(C2N=C(c3ccccc3)NO2)cc(Br)c1O` (stereo not drawn), for which the viability in assay [1] is 90% (inactive); in assay [2] it was 87.5% (inactive); in assay [3], 84.8% (inactive); in assay [4] (setting [7]), 89%; in assay [4] (setting [8]) it was 84.8%. For the same molecule, the differential viability (reversal) in assay [4] (H69AR cells + 2 uM doxorubicin) was -4.25% (inactive). In addition, the inhibition in assay [5] is -3.12% (inactive); in assay [6] it was -10% (inactive).
For `N#CCc1ccc(NC(=O)Nc2cccc(Cl)c2)cc1`, the viability in assay [1] is 88% (inactive); in assay [2] it was 76.9% (inactive); in assay [3] it was 92.5% (inactive); in assay [4] (setting [7]) it was 105%; in assay [4] (setting [8]) it was 92.5%. The differential viability (reversal) in assay [4] (H69AR cells + 2 uM doxorubicin) is -12.1% (inactive). The values for the inhibition in assay [5] and in assay [6] were -6.44% (inactive) and 2.73% (inactive), respectively.
`COc1ccc(-c2nc3cc(NC(=O)Cc4ccc(OC)c(OC)c4)ccc3o2)cc1`: the viability in assay [1] was 90.5% (inactive); in assay [2] it was 54.8% (inactive); in assay [3], 94.4% (inactive); in assay [4] (setting [7]), 90.7%; in assay [4] (setting [8]), 94.4%. Also, the differential viability (reversal) in assay [4] (H69AR cells + 2 uM doxorubicin) is 3.68% (inactive). Also, the inhibition in assay [5] is 0.67% (inactive); in assay [6] it was 2.58% (inactive).
Regarding `CCOC(=O)N1CCN(C(=O)c2ccc3c(=O)n(Cc4ccc(OC)cc4)c(=S)[nH]c3c2)CC1`, the viability is 99% (inactive) in assay [1]; 64.6% (inactive) in assay [2]; 72.5% (inactive) in assay [3]; 25.1% in assay [4] (setting [7]); 72.5% in assay [4] (setting [8]). In addition, in assay [4] (H69AR cells + 2 uM doxorubicin), the differential viability (reversal) was 47.4% (inactive). Further, the inhibition in assay [5] was -0.13% (inactive); in assay [6] it was -5.08% (inactive).
In the case of `COc1ccc(C2C3=C(CCCC3=O)Nc3nc(SCc4ccccc4)nn32)cc1OC` (stereo not drawn), the viability in assay [1] was 101% (inactive); in assay [2], 121% (inactive); in assay [3], 74.9% (inactive); in assay [4] (setting [7]), 96%; in assay [4] (setting [8]), 74.9%. Moreover, the differential viability (reversal) in assay [4] (H69AR cells + 2 uM doxorubicin) was -21% (inactive). The inhibition in assay [5] was -4.46% (inactive); in assay [6] it was 0.36% (inactive).
Take `CCC(C)C(NC(=O)OC(C)(C)C)C(=O)NC(CC(C)C)C(N)=O` (stereo not drawn) (Boc-Ile-Leu-NH2; configuration not given here): the viability in assay [1] was 109% (inactive); in assay [2] it was 114% (inactive); in assay [3], 98.9% (inactive); in assay [4] (setting [7]) it was 89.1%; in assay [4] (setting [8]), 98.9%. Moreover, the differential viability (reversal) in assay [4] (H69AR cells + 2 uM doxorubicin) is 9.78% (inactive). Moreover, the inhibition in assay [5] was -2.73% (inactive); in assay [6], -1.8% (inactive).
As to `Cc1cc(C)n2nc[n+](C)c2n1`, the viability in assay [1] is 88% (inactive); in assay [2], 106% (inactive); in assay [3], 96.4% (inactive); in assay [4] (setting [7]), 84.9%; in assay [4] (setting [8]) it was 96.4%. Also, the differential viability (reversal) in assay [4] (H69AR cells + 2 uM doxorubicin) is 11.4% (inactive). The results for the inhibition in assay [5] and in assay [6] were 2.86% (inactive) and 0.98% (inactive), respectively.
With `CCOC(=O)N1CCC(n2c(=S)[nH]c3cc(OC)c(OC)cc3c2=O)CC1`, the viability in assay [1] is 114% (inactive); in assay [2] it was 59.5% (inactive); in assay [3], 57.1% (inactive); in assay [4] (setting [7]), 59.1%; in assay [4] (setting [8]), 57.1%. Further, in assay [4] (H69AR cells + 2 uM doxorubicin), the differential viability (reversal) was -2.02% (inactive). For the same molecule, the inhibition in assay [5] was -4.16% (inactive); in assay [6], -1.27% (inactive).

(Values after PubChem BioAssay.)
